Laboratory results as given in ChEMBL document CHEMBL4330057, “Second generation of diazachrysenes: Protection of Ebola virus infected mice and mechanism of action” (Eur J Med Chem, 2019).
pEC50, pIC50: −log10 of the molar value. The source made the active and inactive calls. The calls are words filed in the database; no cut-off is given here.

Assays:
Cytochrome P450 2C19 = Cytochrome P450 2C19 (Homo sapiens, UniProt P33261); experiment: Inhibition of CYP2C19 (unknown origin) using CEC as substrate; format: ADME
Procedure, shortened: (§1)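 CYP IC50 was taken from the net fluorescent signal after incubation at 37 °C for a set time with active cytochrome P450 enzyme and a fluorescent probe substrate.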

[1] = Cytotoxicity against human HeLa cells after 2 hrs by high content imaging analysis; format: cell-based
[2] = Half life in mouse liver microsomes; format: ADME, Microsome
Procedure, shortened: (§2)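 Substrate depletion with mouse or human liver microsomes, 1 h at 37 °C. Clearance (μL/min/mg) and half-life derived.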

Cytochrome P450 3A4 [3] = molecular target: T1, Cytochrome P450 3A4 (Homo sapiens, UniProt P08684); experiment: Inhibition of CYP3A4 (unknown origin) using 7-benzyloxyquinoline as substrate; format: ADME; procedure, shortened: as §1
Ebolavirus [4] = experiment: Antiviral activity against Ebolavirus H. sapiens-wt/1995/Kikwit-9510621 infected in human HeLa cells assessed as inhibition of viral infection pretreated for 2 hrs followed by viral infection and measured after 48 hrs by EboV GP immunostaining based high content imaging analysis; format: functional, organism-based; settings: for EC90 / pEC50: Orthoebolavirus, H. sapiens-wt/1995/Kikwit-9510621, HeLa; for pEC50: read-out: EC50
[5] = Solubility of the compound in pH 7.4 buffer by laser nephelometric method; format: physicochemical
Procedure, shortened: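 Solubility at pH 7.4 was measured by laser nephelometry (light scattering), in triplicate.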

[6] = Half life in human liver microsomes; format: ADME, Microsome; procedure, shortened: as §2
Cytochrome P450 2D6 = Cytochrome P450 2D6 (Homo sapiens, UniProt P10635); experiment: Inhibition of CYP2D6 (unknown origin) using 3-(2-(N, N-Diethyl-N-methylamino)ethyl)-7-Methoxy-4-Methylcoumarin as substrate; format: ADME; settings: read-out: INH; procedure, shortened: as §1
[7] = Clearance in mouse liver microsomes after 1 hr; format: ADME, Microsome; settings: read-out: CLH; procedure, shortened: as §2
[8] = Selectivity index, ratio of CC50 for human HeLa cells to EC50 for Ebolavirus H. sapiens-wt/1995/Kikwit-9510621 infected in human HeLa cells; format: toxicity, cell-based; settings: read-out: Ratio CC50/EC50
Cytochrome P450 3A4 [9] = molecular target: T1, Cytochrome P450 3A4; experiment: Inhibition of CYP3A4 (unknown origin) using 7-benzyloxy-4-trifluoromethylcoumarin as substrate; format: ADME; procedure, shortened: as §1
[10] = Solubility of the compound in deionized water; format: physicochemical
[11] = Stability in plasma (unknown origin) after 1 hr at 37 degC; format: ADME, cell-free; settings: read-out: Stability
Procedure, shortened: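 Compound was incubated in plasma for 1 h at 37 °C, and the percent remaining was reported.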

[12] = Clearance in human liver microsomes after 1 hr; format: ADME, Microsome; settings: read-out: CLH; procedure, shortened: as §2
Cytochrome P450 3A4 [13] = molecular target: T1, Cytochrome P450 3A4; experiment: Inhibition of CYP3A4 (unknown origin) using dibenzylfluorescein as substrate; format: ADME; procedure, shortened: as §1
[14] = Apparent permeability from apical to basolateral side in MDCK cells; format: ADME, cell-based, Canis lupus familiaris; settings: dog
Procedure, shortened: (§3)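 Apparent permeability measured in MDCK cell monolayers, apical→basolateral and basolateral→apical directions, three biological replicates.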

[15] = Apparent permeability from basolateral to apical side in MDCK cells; format: ADME, cell-based, Canis lupus familiaris; settings: dog; procedure, shortened: as §3
Ebolavirus [16] = experiment: Antiviral activity against Ebolavirus infected in mouse assessed as protection against viral infection at 20 mg/kg/day relative to control; format: functional
Ebolavirus [17] = experiment: Antiviral activity against Ebolavirus infected in mouse assessed as protection against viral infection at 30 mg/kg/day relative to control; format: functional
Ebolavirus [18] = experiment: Antiviral activity against Ebolavirus; format: functional, organism-based; settings: Orthoebolavirus
[19] = tested on: Vesicular stomatitis virus; experiment: Antiviral activity against VSV expressing GFP infected in human HeLa cells assessed as inhibition of viral infection at 2 uM pre-incubated for 2 hrs followed by viral infection and measured after 6 hrs by cell mask deep red staining based assay; format: functional, organism-based
Procedure, shortened: (§4)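 HeLa cells pretreated 2 h with compound, then infected with rVSV-EBOV-GP-GFP (8 h) or VSV-GFP (6 h), and stained with Cell Mask Deep Red. Relative inhibition = 1 minus (% GFP-expressing cells normalised to mock). Mean ± SD of three replicates, representative of three independent experiments.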

Zaire ebolavirus [20] = experiment: Antiviral activity against Ebolavirus Mayinga infected in Balb/c mouse assessed as protection against viral infection by measuring host survival at 10 mg/kg, ip administered 2 hrs prior to viral infection daily for 6 days and measured for 14 days relative to control; format: functional, 1976
[21] = tested on: Vesicular stomatitis virus; experiment: Antiviral activity against VSV expressing GFP infected in human HeLa cells assessed as inhibition of viral infection at 0.1 uM pre-incubated for 2 hrs followed by viral infection and measured after 6 hrs by cell mask deep red staining based assay; format: functional, organism-based; procedure, shortened: as §4
Zaire ebolavirus [22] = experiment: Antiviral activity against VSV pseudotyped Ebolavirus Mayinga expressing GFP infected in human HeLa cells assessed as inhibition of viral infection up to 50 uM pre-incubated for 2 hrs followed by viral infection and measured after 8 hrs by high content imaging analysis; format: functional, organism-based; settings: 1976; procedure, shortened: as §4
Zaire ebolavirus [23] = experiment: Antiviral activity against VSV pseudotyped Ebolavirus Mayinga expressing GFP infected in human HeLa cells assessed as inhibition of viral infection at 2 uM pre-incubated for 2 hrs followed by viral infection and measured after 8 hrs by cell mask deep red staining based assay; format: functional, organism-based; settings: 1976; procedure, shortened: as §4
[24] = tested on: Vesicular stomatitis virus; experiment: Antiviral activity against VSV expressing GFP infected in human HeLa cells assessed as inhibition of viral infection at 50 uM pre-incubated for 2 hrs followed by viral infection and measured after 6 hrs by cell mask deep red staining based assay; format: functional, organism-based; procedure, shortened: as §4
[25] = molecular target: Cathepsin B (Homo sapiens) (UniProt P07858); experiment: Inhibition of cathepsin B activity in human HeLa cells at 10 uM after 12 hrs by magic red substrate based fluorescence assay; format: cell-based
Procedure, shortened: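 HeLa cells were exposed to compound for 12 h, then given the Magic Red cathepsin B peptide reporter, washed, and imaged at Ex/Em 590/630. Total intensity and average area of red fluorescence were scored by high-content analysis. Eight wells per point, about 3000 cells/well, mean ± SD, three independent experiments.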

HeLa [26] = experiment: Induction of lysosomotropism in human HeLa cells infected with Ebolavirus assessed as increase in lysosome concentration in juxtanuclear region at 10 uM for 2 hrs by acridine orange staining based assay; format: functional, cell-based
Procedure, shortened: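 HeLa cells were pretreated with compound for 2 h, then given acridine orange for 30 min and washed. Red AO fluorescence in acidic compartments was imaged, and total intensity and average area were scored by high-content imaging. Eight wells per point, about 3000 cells/well, mean ± SD, representative of three independent experiments.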

HeLa [27] = experiment: Induction of lysosomotropism in human HeLa cells infected with Ebolavirus assessed as increase in fluorescence intensity of acid compartments at 10 uM for 1 hr by Lysosensor DND189 staining based assay; format: functional, cell-based
Procedure, shortened: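 HeLa cells were pretreated 1 h with compound (Bafilomycin A1 at 0.01 μM as acidification control), then stained with LysoSensor DND 189 for 10 min and washed. Live imaging at Ex/Em 443/505 nm. Fluorescence intensity per area was quantified by image analysis. Eight wells per point, about 3000 cells/well, mean ± SD, three independent experiments.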

Zaire ebolavirus [28] = experiment: Antiviral activity against VSV pseudotyped Ebolavirus Mayinga expressing GFP infected in human HeLa cells assessed as inhibition of viral infection at 10 uM pre-incubated for 2 hrs followed by viral infection and measured after 8 hrs by cell mask deep red staining based assay; format: functional, organism-based; settings: 1976; procedure, shortened: as §4

T1 sequence (P08684 whole entry): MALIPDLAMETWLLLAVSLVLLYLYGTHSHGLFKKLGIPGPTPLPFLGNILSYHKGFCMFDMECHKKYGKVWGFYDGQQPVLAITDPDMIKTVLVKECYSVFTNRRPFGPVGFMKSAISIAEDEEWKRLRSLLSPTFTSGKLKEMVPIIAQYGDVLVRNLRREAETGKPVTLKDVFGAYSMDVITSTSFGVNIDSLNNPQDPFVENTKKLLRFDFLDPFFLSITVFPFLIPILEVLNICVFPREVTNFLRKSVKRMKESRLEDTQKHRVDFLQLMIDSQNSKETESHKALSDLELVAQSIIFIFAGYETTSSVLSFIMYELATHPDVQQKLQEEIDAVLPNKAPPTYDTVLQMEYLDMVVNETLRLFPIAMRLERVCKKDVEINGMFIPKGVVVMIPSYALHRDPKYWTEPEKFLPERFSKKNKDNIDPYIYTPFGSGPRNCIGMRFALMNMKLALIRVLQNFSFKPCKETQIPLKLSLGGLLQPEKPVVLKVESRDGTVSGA
Cytochrome P450 2D6, sequence (P10635 whole entry): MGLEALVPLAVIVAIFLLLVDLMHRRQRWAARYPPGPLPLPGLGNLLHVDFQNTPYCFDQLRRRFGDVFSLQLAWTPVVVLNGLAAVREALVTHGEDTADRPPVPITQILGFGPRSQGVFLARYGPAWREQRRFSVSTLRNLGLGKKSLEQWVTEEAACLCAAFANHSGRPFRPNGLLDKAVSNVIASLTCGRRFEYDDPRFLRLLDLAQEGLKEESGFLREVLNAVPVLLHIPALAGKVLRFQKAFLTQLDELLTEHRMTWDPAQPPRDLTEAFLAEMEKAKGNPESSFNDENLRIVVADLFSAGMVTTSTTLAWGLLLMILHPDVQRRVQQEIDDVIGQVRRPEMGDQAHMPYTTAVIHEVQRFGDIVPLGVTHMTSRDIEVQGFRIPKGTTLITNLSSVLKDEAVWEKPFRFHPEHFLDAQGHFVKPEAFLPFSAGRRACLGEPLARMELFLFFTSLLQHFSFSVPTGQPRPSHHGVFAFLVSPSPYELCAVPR
Cytochrome P450 2C19, sequence (P33261 whole entry): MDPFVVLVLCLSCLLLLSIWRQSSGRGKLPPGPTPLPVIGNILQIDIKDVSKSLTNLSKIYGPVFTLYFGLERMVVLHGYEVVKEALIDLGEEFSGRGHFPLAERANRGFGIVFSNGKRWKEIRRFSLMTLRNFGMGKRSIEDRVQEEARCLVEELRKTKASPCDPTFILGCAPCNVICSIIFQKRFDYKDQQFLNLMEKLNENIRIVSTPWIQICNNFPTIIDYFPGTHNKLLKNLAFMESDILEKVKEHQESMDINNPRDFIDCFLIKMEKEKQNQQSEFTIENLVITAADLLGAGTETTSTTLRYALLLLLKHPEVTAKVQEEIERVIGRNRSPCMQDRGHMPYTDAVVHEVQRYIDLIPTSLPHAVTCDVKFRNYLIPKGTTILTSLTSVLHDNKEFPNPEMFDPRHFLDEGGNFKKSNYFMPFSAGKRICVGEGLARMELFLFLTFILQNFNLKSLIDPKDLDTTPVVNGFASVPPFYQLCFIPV

With CCN(CC)CCCNc1ccnc2c(NCCCN(CC)CC)ccnc12 the INH (Cytochrome P450 2C19) was over 10 µM, the CC50 at 2 h [1] was over 10 µM and the half-life [2] was over 1 h. The INH (Cytochrome P450 3A4 [3]) was over 10 µM, the EC90 (Ebolavirus [4]) was 37.4 µM and the pEC50 (Ebolavirus [4]) was 5.32. For the same molecule, the solubility kinetic [5] was over 0.05 mg/mL, the half-life [6] was over 1 h and the pIC50 (Cytochrome P450 2D6) was under 5.00. It also gave a microsomal CLint [7] of under 23 µL/min/mg, a selectivity ratio [8] of over 2 and an INH (Cytochrome P450 3A4 [9]) of over 10 µM. The solubility [10] was at least 25 mg/mL, the remaining at 1 h [11] was over 85% and the microsomal CLint [12] was under 23 µL/min/mg. It also gave an INH (Cytochrome P450 3A4 [13]) of over 10 µM.
In the case of CCN(CC)CCCNc1ccnc2cccnc12, the pEC50 (Ebolavirus [4]) was 5.00.
In the case of CC(C)NCC(O)COc1cccc2ccccc12 (stereo not drawn) [PROPRANOLOL], the Papp A→B [14] was 37.7 to 39 ×10⁻⁶ cm/s and the Papp B→A [15] was 41.6 to 42.9 ×10⁻⁶ cm/s.
In the case of OC(CNc1ccnc2c(NCC(O)CN3CCOCC3)ccnc12)CN1CCOCC1 (stereo not drawn), the EC50 (Ebolavirus [4]) was “Not Active”.
For CN[C@H]1CC[C@@H](c2ccc(Cl)c(Cl)c2)c2ccccc21 [SERTRALINE], the Activity (Ebolavirus [16]) was 70%.
For Clc1ccc2c(NCCCCNc3ccnc4cccnc34)ccnc2c1, the CC50 at 2 h [1] was over 25 µM, the EC90 (Ebolavirus [4]) was 13 µM and the pEC50 (Ebolavirus [4]) was 5.54. It also gave a selectivity ratio [8] of over 8.7.
In the case of NC(=O)c1nc(F)cnc1O, the Activity (Ebolavirus [17]) was 100% and the pEC50 (Ebolavirus [18]) was 4.17.
Work on c1cc(NCCCCN2CCOCC2)c2nccc(NCCCCN3CCOCC3)c2n1 yielded a CC50 at 2 h [1] of over 25 µM, an EC90 (Ebolavirus [4]) of 9.9 µM and a pEC50 (Ebolavirus [4]) of 5.65. For the same molecule, the selectivity ratio [8] was over 11.2.
For CCN(CC)CCCC(C)Nc1ccnc2c(NC(C)CCCN(CC)CC)ccnc12 (stereo not drawn), the Activity [19] was “inactive”, the INH (Cytochrome P450 2C19) was 3.6 µM and the Activity (Zaire ebolavirus [20]) was 40%. It also gave a CC50 at 2 h [1] of over 10 µM, a half-life [2] of 0.7 h and an INH (Cytochrome P450 3A4 [3]) of over 10 µM. It also gave an EC90 (Ebolavirus [4]) of 4.73 µM, a pEC50 (Ebolavirus [4]) of 6.11 and a solubility kinetic [5] of over 0.05 mg/mL. For the same molecule, the Activity [21] was “inactive”, the half-life [6] was over 1 h and the pIC50 (Cytochrome P450 2D6) was 5.10. For the same molecule, the Activity (Zaire ebolavirus [22]) was “Active”, the microsomal CLint [7] was 32.9 µL/min/mg and the selectivity ratio [8] was over 13. It also gave an INH (Cytochrome P450 3A4 [9]) of over 10 µM, a solubility [10] of at least 25 mg/mL and a remaining at 1 h [11] of over 85%. For the same molecule, the Activity (Zaire ebolavirus [23]) was “Active”, the Activity [24] was “Active” and the microsomal CLint [12] was under 23 µL/min/mg. The INH (Cytochrome P450 3A4 [13]) was over 10 µM.
CCN(CC)CCCC(C)Nc1ccnc2cccnc12 (stereo not drawn) gave a pEC50 (Ebolavirus [4]) of 5.00.
With OC(CNc1ccnc2c1ccc1c2ccc2c(NCCN3CCOCC3)ccnc21)CN1CCOCC1 (stereo not drawn) the CC50 at 2 h [1] was over 10 µM, the EC90 (Ebolavirus [4]) was 3.5 µM and the pEC50 (Ebolavirus [4]) was 6.22. It also gave a selectivity ratio [8] of over 16.7.
For c1cnc2c(NCCCN3CCOCC3)ccnc2c1, the EC50 (Ebolavirus [4]) was “Not Active”.
For CCN(CC)Cc1cc(Nc2ccnc3cc(Cl)ccc23)ccc1O, the inhibition [25] was “inactive”, the Activity (HeLa [26]) was “Active” and the Activity (HeLa [27]) was “inactive”. For the same molecule, the Activity (Zaire ebolavirus [28]) was “Active”.
